ChEMBL document CHEMBL3877287, “Analogue based drug design, synthesis, molecular docking and anticancer evaluation of novel chromene sulfonamide hybrids as aromatase inhibitors and apoptosis enhancers” (Eur J Med Chem, 2016)

Key:
Aromatase [1] = target: T1, Aromatase (Homo sapiens, UniProt P11511); assay: Inhibition of aromatase activity in human T47D cells after 24 hrs; assay type: cell-based
T1 sequence (P11511 whole entry): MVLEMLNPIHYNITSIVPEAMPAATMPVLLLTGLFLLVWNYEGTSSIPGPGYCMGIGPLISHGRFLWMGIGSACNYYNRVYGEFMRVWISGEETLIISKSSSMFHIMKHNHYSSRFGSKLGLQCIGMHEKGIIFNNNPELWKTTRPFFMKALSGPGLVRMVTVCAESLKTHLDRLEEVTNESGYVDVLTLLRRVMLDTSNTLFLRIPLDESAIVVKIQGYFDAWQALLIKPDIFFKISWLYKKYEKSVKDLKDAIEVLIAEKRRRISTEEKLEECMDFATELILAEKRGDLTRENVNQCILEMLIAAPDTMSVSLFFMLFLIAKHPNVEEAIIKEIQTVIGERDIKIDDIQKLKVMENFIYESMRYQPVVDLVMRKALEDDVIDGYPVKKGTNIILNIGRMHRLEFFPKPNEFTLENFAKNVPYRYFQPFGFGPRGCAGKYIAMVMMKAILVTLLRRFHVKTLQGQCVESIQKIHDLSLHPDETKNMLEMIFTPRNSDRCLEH
In short: (§1)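 T47D cells in RPMI 1640 with 10% FBS and 1% penicillin-streptomycin, seeded at 1.2–1.8 × 10,000 cells/well in 100 µL medium plus 100 µL compound. Cells treated 24 h, including serial dilutions for IC50. Aromatase (CYP19A1) then measured with a human ELISA kit.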

Aromatase [2] = target: T1, Aromatase; assay: Inhibition of aromatase activity in human T47D cells at 100 uL after 24 hrs; assay type: cell-based; design: concentration or dose not given beside the values; in short: as §1
[3] = Cytotoxicity against human T47D cells after 48 hrs by sulforhodamine B assay; assay type: functional, cell-based
In short: (§2)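 Cells grown in RPMI 1640 with 10% heat-inactivated FBS and 1% penicillin-streptomycin-amphotericin B at 37 °C, 5% CO2, passages 5–20. Plated at 10⁴ cells/well with 24 h recovery. Exposed to 5, 12, 25 and 50 μmol/L from DMSO stock (final DMSO <0.1%), triplicate wells, 48 h. TCA-fixed, SRB-stained, read by ELISA reader. IC50 fitted with Hill-type equation.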

T47D [4] = assay: Induction of apoptosis in human T47D cells assessed as Bax level at IC50 (reference value: 24.6 IU/ml); assay type: functional
T47D [5] = assay: Induction of apoptosis in human T47D cells at 9.2 uM by propidium iodide staining based cytometry (reference value: 2.13%); assay type: functional
T47D [6] = assay: Induction of apoptosis in human T47D cells assessed as Bcl-xl level at IC50 (reference value: 754565 IU/ml); assay type: functional
[7] = Induction of apoptosis in human T47D cells assessed as upregulation of active caspase 3 level by immunoassay relative to letrozole; assay type: functional, cell-based
T47D [8] = assay: Induction of apoptosis in human T47D cells assessed as increase in Bax/Bcl2 ratio at IC50 relative to control; assay type: functional
[9] = Induction of apoptosis in human T47D cells assessed as upregulation of active caspase 3 level at IC50 by immunoassay relative to control; assay type: functional, cell-based
In short: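 Cells washed with PBS and lysed in extraction buffer with protease inhibitors (1 mL per 10⁷ cells). Lysate diluted just before assay. Active caspase-3 measured by human sandwich immunoassay with absorbance at 450 nm read within 30 min. Expressed as fold versus control cells.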

T47D [10] = assay: Induction of apoptosis in human T47D cells assessed as decrease in Bcl-xl level at IC50 relative to control; assay type: functional
[11] = Induction of apoptosis in human T47D cells assessed as upregulation of caspase 8 at IC50 after 48 hrs by ELISA method relative to control; assay type: functional, cell-based
In short: (§3)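 Cells grown in RPMI 1640 with 10% FBS at 37 °C, plated at 1.2–1.8 × 10,000 cells/well and exposed to compound for 48 h. Lysed in cell extraction buffer, diluted in standard diluent. Caspase-8 and caspase-9 measured separately by human ELISA, absorbance 450 nm. Fold versus control.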

T47D [12] = assay: Induction of apoptosis in human T47D cells assessed as decrease in Bcl2 level at IC50 relative to control; assay type: functional
[13] = Cell cycle arrest in human T47D cells assessed as S phase accumulation at 9.2 uM by propidium iodide staining based cytometry (reference value: 17.14%); assay type: functional
In short: (§4)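 T47D cells exposed to test compound at 9.2 μM. Cells stained with propidium iodide per kit procedure and run on a DNA cytometer. PBMCs of known DNA content served as reference for DNA index. Percent of cells in G1, S and G2/M phases compared with untreated control.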

T47D [14] = assay: Induction of apoptosis in human T47D cells assessed as Bcl2 level at IC50 (reference value: 568019 IU/ml); assay type: functional
[15] = Induction of apoptosis in human T47D cells assessed as upregulation of caspase 9 at IC50 after 48 hrs by ELISA method relative to control; assay type: functional, cell-based; in short: as §3
[16] = Cytotoxicity against human 184A1 cells after 48 hrs by sulforhodamine B assay; assay type: toxicity, cell-based; in short: as §2
[17] = Cell cycle arrest in human T47D cells assessed as G2/M phase accumulation at 9.2 uM by propidium iodide staining based cytometry (reference value: 15.81%); assay type: functional; in short: as §4
[18] = Cell cycle arrest in human T47D cells assessed as G1 phase accumulation at 9.2 uM by propidium iodide staining based cytometry (reference value: 64.92%); assay type: functional; in short: as §4

Row | SMILES | inhibition (INH) (Aromatase [2]) [%] | IC50 [3] [µM] | also measured
1 | Cc1ccnc(NS(=O)(=O)c2ccc(N/C=C\C(=O)c3cc4ccccc4oc3=O)cc2)n1 | 67 | 24.5 | IC50 (Aromatase [1]): 9.52 µM
2 | Cc1noc(NS(=O)(=O)c2ccc(N/C=C\C(=O)c3cc4ccccc4oc3=O)cc2)c1C | 20 | 68.4 | 
3 | N=C(N)NS(=O)(=O)c1ccc(N/C=C\C(=O)c2cc3ccccc3oc2=O)cc1 | 30 | 87.6 | 
4 | Cc1cc(NS(=O)(=O)c2ccc(N/C=C\C(=O)c3cc4ccccc4oc3=O)cc2)on1 | 28 | 75.6 | 
5 | O=C(/C=C\Nc1ccc(S(=O)(=O)Nc2cnc3ccccc3n2)cc1)c1cc2ccccc2oc1=O |  | 86.9 | 
6 | O=C(C=CNc1ccc(S(=O)(=O)c2ccc(NC=CC(=O)c3cc4ccccc4oc3=O)cc2)cc1)c1cc2ccccc2oc1=O |  | 70.3 | 
7 | Cc1cc(NS(=O)(=O)c2ccc(N/C=C\C(=O)c3cc4ccccc4oc3=O)cc2)nc(C)n1 |  | 100 | 
8 | O=C(/C=C\Nc1ccc(S(=O)(=O)Nc2ncccn2)cc1)c1cc2ccccc2oc1=O | 41 | 75.2 | 
9 | O=C(/C=C\Nc1ccc(S(=O)(=O)Nc2ccccn2)cc1)c1cc2ccccc2oc1=O | 65 | 37.6 | IC50 (Aromatase [1]): 12.5 µM
10 | O=C(/C=C\Nc1ccc(S(=O)(=O)Nc2ccnn2-c2ccccc2)cc1)c1cc2ccccc2oc1=O | 70 | 9.2 | Activity (T47D [4]): 402127 IU/ml; Activity (T47D [5]): 31.7%; IC50 (Aromatase [1]): 5.09 µM; Activity (T47D [6]): 384 IU/ml; fold change (FC) [7]: 3; fold change (FC) (T47D [8]): 33000; fold change (FC) [9]: 45; fold change (FC) (T47D [10]): 1965; fold change (FC) [11]: 40; fold change (FC) (T47D [12]): 369; Activity [13]: 14.6%; Activity (T47D [14]): 1540 IU/ml; fold change (FC) [15]: 10; IC50 at 48 h [16]: 184 µM; Activity [17]: 44.5%; Activity [18]: 9.2%
11 | COc1cccc2c1C(=O)c1c(O)c3c(c(O)c1C2=O)C[C@@](O)(C(=O)CO)C[C@@H]3O[C@H]1C[C@H](N)[C@H](O)[C@H](C)O1 [DOXORUBICIN] |  | 9.8 | 
12 | NS(=O)(=O)c1ccc(N/C=C\C(=O)c2cc3ccccc3oc2=O)cc1 |  | 109 | 
13 | Cc1cc(C)nc(NS(=O)(=O)c2ccc(N/C=C\C(=O)c3cc4ccccc4oc3=O)cc2)n1 | 30 | 62.2 | 
14 | COc1cnc(NS(=O)(=O)c2ccc(N/C=C\C(=O)c3cc4ccccc4oc3=O)cc2)nc1 | 81 | 8.8 | Activity (T47D [4]): 176887 IU/ml; IC50 (Aromatase [1]): 6.07 µM; Activity (T47D [6]): 6776 IU/ml; fold change (FC) [7]: 1.3; fold change (FC) (T47D [8]): 5936; fold change (FC) [9]: 20.6; fold change (FC) (T47D [10]): 111.35; fold change (FC) [11]: 21.8; fold change (FC) (T47D [12]): 819.65; Activity (T47D [14]): 693 IU/ml; fold change (FC) [15]: 9.91; IC50 at 48 h [16]: 172 µM
15 | Nc1ccc(S(=O)(=O)c2ccc(N/C=C\C(=O)c3cc4ccccc4oc3=O)cc2)cc1 |  | 91.9 | 
16 | COc1cc(NS(=O)(=O)c2ccc(N/C=C\C(=O)c3cc4ccccc4oc3=O)cc2)nc(OC)n1 | 44 | 37.8 | 
17 | Cc1nnc(NS(=O)(=O)c2ccc(N/C=C\C(=O)c3cc4ccccc4oc3=O)cc2)s1 |  | 94 | 
18 | CN(C)/C=C/C(=O)c1cc2ccccc2oc1=O |  | 146 | 
19 | COc1ncnc(NS(=O)(=O)c2ccc(N/C=C\C(=O)c3cc4ccccc4oc3=O)cc2)c1OC | 69 | 9.8 | IC50 (Aromatase [1]): 4.66 µM
20 | O=C(/C=C\Nc1ccc(S(=O)(=O)Nc2ccc3cn[nH]c3c2)cc1)c1cc2ccccc2oc1=O |  | 96.5 | 
